# A selection: hits, their analogues and other compounds. The true share with any hit is near 2.4%.
# S1P4 antagonist: S1P4 receptor antagonists, primary screen, cell-based. Sphingosine 1-phosphate receptor 4 (Homo sapiens), O95977. S1P4-expressing cells, antagonist mode, reporter read-out. inhibition, % at 4.98 µM. 220,000 tested, 0.26% active. AID 1510, 2009; in the data active means inhibition above about 29%;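 further: 0% = wells stimulated with agonist and 100% = vehicle wells without agonist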
# NPY Y1 blocker: NPY-Y1 receptor antagonists, primary screen, cell-based; 200,000 tested, 1% active; inhibition, % at 3.6 µM; Neuropeptide Y receptor type 1 (Homo sapiens), P25929; HEK293-CNG Y1 cells, membrane potential fluorescence; NPY at EC95, then isoproterenol;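 active means inhibition above the campaign mean inhibition of all tested compounds plus 3 SD, cut at about 20% in these data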;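 further: 0% = DMSO wells given NPY plus isoproterenol and 100% = isoproterenol alone without NPY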
# Target sequence (P25929 whole entry, looked up): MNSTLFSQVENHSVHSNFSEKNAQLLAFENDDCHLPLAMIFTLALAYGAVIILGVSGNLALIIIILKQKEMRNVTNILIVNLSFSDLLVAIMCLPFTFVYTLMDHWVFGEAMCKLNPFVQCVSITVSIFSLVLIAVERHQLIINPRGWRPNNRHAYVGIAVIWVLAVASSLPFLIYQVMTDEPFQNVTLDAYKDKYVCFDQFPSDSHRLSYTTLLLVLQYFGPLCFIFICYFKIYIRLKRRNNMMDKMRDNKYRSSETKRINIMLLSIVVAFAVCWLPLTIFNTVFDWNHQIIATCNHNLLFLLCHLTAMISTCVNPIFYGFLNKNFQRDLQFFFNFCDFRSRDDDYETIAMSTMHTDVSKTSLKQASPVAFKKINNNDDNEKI
#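 material = HEK293 cells with Y1 receptor plus CNG channel | also added = NPY 25 nM then isoproterenol 1 µM plus Ro 20-1724 25 µM | schedule = dye 3 h, compound 60 min room temperature, stimulation 45 min | measured by = membrane potential fluorescence | benchmarks = high control isoproterenol alone, low control NPY with isoproterenol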
# NPY2 pot ag: NPY-Y2 potentiators or agonists, primary screen, cell-based; Neuropeptide Y receptor type 2 (Homo sapiens), P49146; AID 1359, 2008; 220,000 tested, 0.45% active; cells expressing NPY-Y2, potentiator/agonist read-out; activation, % at 3.6 µM; in the data active means activation above about 27%;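 further: cells stimulated with NPY near EC25 plus isoproterenol at EC100; 0% = vehicle plus submaximal agonist and 100% = vehicle plus saturating agonist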
# Target sequence (P49146 whole entry, looked up): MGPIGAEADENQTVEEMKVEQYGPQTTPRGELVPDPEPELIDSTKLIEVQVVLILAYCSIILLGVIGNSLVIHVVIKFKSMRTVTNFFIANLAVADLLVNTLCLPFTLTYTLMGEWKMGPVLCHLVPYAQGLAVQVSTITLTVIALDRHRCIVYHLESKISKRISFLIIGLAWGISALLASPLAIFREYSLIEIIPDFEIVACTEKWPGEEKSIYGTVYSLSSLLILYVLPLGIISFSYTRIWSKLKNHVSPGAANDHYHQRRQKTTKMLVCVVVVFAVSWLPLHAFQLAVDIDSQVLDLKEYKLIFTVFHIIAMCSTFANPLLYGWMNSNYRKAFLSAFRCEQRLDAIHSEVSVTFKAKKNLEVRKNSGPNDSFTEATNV
# NPY-Y2 antag: NPY-Y2 receptor antagonists, primary screen, cell-based; Neuropeptide Y receptor type 2 (Homo sapiens), P49146; NPY-Y2 expressing cells, antagonist mode; inhibition, % at 2.7 µM; 140,000 tested, 0.99% active; in the data active means inhibition above about 17%;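 further: 0% = vehicle with agonist challenge and 100% = reference antagonist with challenge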
# S1P4 ag: S1P4 receptor agonists, primary screen, cell-based; Sphingosine 1-phosphate receptor 4 (Homo sapiens), O95977; S1P4-expressing cell line, agonist reporter assay; activation, % at 4.98 µM; 220,000 tested, 0.35% active; in the data active means activation above about 11%;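 further: 0% = DMSO vehicle and 100% = reference agonist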
# NPY-Y1 PAM-ag: NPY-Y1 receptor potentiators or agonists, primary screen, cell-based. activation, % at 3.6 µM. NPY-Y1 expressing cells, potentiator/agonist activation. Neuropeptide Y receptor type 1 (Homo sapiens), P25929. 220,000 tested, 0.37% active; in the data active means activation above about 33%, passing the limit was not always enough;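 further: cells stimulated with NPY at EC10 then isoproterenol at EC100; 0% = low agonist plus stimulus and 100% = saturating agonist plus stimulus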
# NPY-Y2 confirm: NPY-Y2 potentiators or agonists, confirmation, cell-based; shares compounds with NPY2 pot ag; cell-based NPY-Y2 potentiator/agonist assay; activation, % at 3.6 µM; 450 tested, 20% active; in the data active means activation above about 33%
# NPY-Y1 potentiator: NPY-Y1 potentiators or agonists, counter-screen for NPY-Y2 potentiator project, cell-based, fluorescence; shares compounds with NPY2 pot ag; Y1 HEK293-CNG cells, membrane potential fluorescence; activation, % at 3.6 µM; 450 tested, 20% active; in the data active means activation above about 45%;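 further: cells stimulated with submaximal NPY then isoproterenol with phosphodiesterase inhibitor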
# NPY-Y1 agonist 2: NPY-Y1 direct agonists, selectivity assay for NPY-Y2 potentiator project, cell-based, fluorescence; shares compounds with NPY2 pot ag; HEK293 Y1-CNGC, membrane potential fluorescence, agonism; activation, % at 3.6 µM; 450 tested, 37% active; AID 1702, 2009;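 active means activation above the mean of DMSO-only control wells plus 3 SD, cut at about 18% in these data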;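 further: cells stimulated with 1 µM isoproterenol plus the PDE inhibitor Ro 20-1724; 0% = isoproterenol with DMSO and no NPY and 100% = 40 nM NPY; Y1 agonists lower the membrane potential dye signal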
# CNGC inhibitor: CNGC cAMP sensor activity inhibitors, counter-screen for NPY-Y2 potentiator project, cell-based, HEK293-CNG parental, membrane potential fluorescence; shares compounds with NPY2 pot ag; isoproterenol cAMP; 450 tested, 32% active; inhibition, % at 3.6 µM;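 active means inhibition above the control-well mean plus 3 SD of those wells, cut at about 22% in these data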;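 further: 0% = DMSO with isoproterenol and 100% = DMSO without isoproterenol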
# NPY-Y2 ag 2: NPY-Y2 direct agonists, counter-screen for NPY-Y2 potentiator project, cell-based, fluorescence | 450 tested, 56% active | shares compounds with NPY2 pot ag | HEK293 Y2/CNGC cells, membrane potential fluorescence, agonist mode | activation, % at 3.6 µM;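 active means activation above the mean of solvent-only control wells plus 3 SD, cut at about 10% in these data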;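 further: cells stimulated by isoproterenol with no NPY added so direct agonism is tested; 0% = DMSO with isoproterenol alone and 100% = NPY at EC100 plus isoproterenol; agonism lowers probe fluorescence through less cAMP and CNG channel opening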
# * hit, by the source's call; . = no result shown.
SMILES,S1P4 antagonist,NPY Y1 blocker,NPY2 pot ag,NPY-Y2 antag,S1P4 ag,NPY-Y1 PAM-ag,NPY-Y2 confirm,NPY-Y1 potentiator,NPY-Y1 agonist 2,CNGC inhibitor,NPY-Y2 ag 2
[O-]/[N+](=C\c1ccncc1)c1ccc(Br)cc1,-6.2,-5.1,57.2*,2.1,1.6,41.1,12.9,20.4,20.0*,1.4,7.3
O=C(/C(N=Nc1cccc([N+](=O)[O-])c1)=C(/O)c1ccc(Br)cc1)C(F)(F)F,4.3,.,41.0*,.,1.5,28.2,31.1,10.6,15.5,14.7,19.6*
Clc1ccc2[nH]c3c(c2c1)CCc1cn[nH]c1-3,8.9,-13.0,46.1*,-3.7,3.4,41.3,33.5*,45.0*,34.3*,35.4*,25.1*
COC(=O)c1ccc(N2CCN(S(=O)(=O)c3ccc4ccccc4c3)CC2)c([N+](=O)[O-])c1,-13.3,-1.9,3.2,-1.8,-0.9,16.8,.,.,.,.,.
CNC(=O)CCc1[nH]c2ccccc2c1Sc1ccccc1,-3.5,2.0,26.0*,-1.1,-1.6,5.6,12.1,21.4,13.6,14.4,22.5*
Cc1ccc(N=C(NO)c2nonc2N)c(C)c1,-8.3,0.5,4.1,3.0,1.3,-15.6,.,.,.,.,.
COc1cccc(-c2nc(NCC3CCCO3)c3ccccc3n2)c1O (configuration not stated),-14.9,-2.9,9.1,-1.0,1.4,8.1,.,.,.,.,.
COCCOC(=O)C(CC(=O)O)NCc1ccco1 (configuration not stated),1.4,.,47.8*,.,-1.1,14.7,-0.2,-3.1,2.0,11.8,15.2*
Cc1ccc(SCC(=O)Nc2ccc(S(N)(=O)=O)cc2)cc1,-5.6,2.6,13.5,.,0.0,4.2,.,.,.,.,.
CCOC(=O)c1c(NC(=O)Cc2cccs2)sc(C(=O)NC2CCCC2)c1C,4.1,3.0,-7.1,0.9,-1.1,-7.5,.,.,.,.,.
CCN(CC)c1cc(C)c2cc(NC(=O)c3cccs3)ccc2n1,-8.6,-3.7,28.4*,.,-0.5,35.3,32.5,52.9*,34.7*,45.1*,34.5*
Cc1ccc(NC(=O)C2CCN(S(=O)(=O)c3c(C)noc3C)CC2)cc1C,-3.0,2.3,5.9,.,0.0,4.8,.,.,.,.,.
COC(=O)c1cc2c(N)c(C(=O)c3ccccc3)sc2nc1C(OC)OC,15.5,.,4.7,.,-0.4,8.0,.,.,.,.,.
CC(=O)N(Cc1ccc(F)cc1)C1=C(NCc2ccccc2)C(=O)c2ccccc2C1=O,-5.3,2.9,37.6*,2.2,1.0,-7.3,16.0,9.7,0.5,12.7,10.3*
COCCNC(=O)[C@H](CSCc1ccccc1)N1Cc2ccccc2C1=O,-1.6,.,102.2*,.,-0.6,4.0,0.3,3.4,3.0,-0.8,4.7
N#Cc1cnn(-c2ccc(F)cc2)c1N,0.5,.,55.2*,.,0.7,12.8,-6.5,-13.7,-25.4,-7.3,-14.9
CC(=O)n1nc(-c2ccccc2)nc1NCc1ccc(F)cc1,8.3,5.9,15.7,6.2,-0.7,-0.1,.,.,.,.,.
O=C(O)CCC(=O)Nc1ccc(/C=C/C(=O)C2CC2)cc1,17.9,10.2,2.6,.,-0.5,23.8,.,.,.,.,.
CCC(C)c1ccc2oc(-c3ccc(NC(=O)c4ncn[nH]4)cc3)nc2c1 (configuration not stated),-5.7,-0.6,35.4*,3.7,5.3,-3.5,10.2,25.1,9.8,4.9,7.8
N=c1c(-c2nc3ccccc3[nH]2)cc(C(=O)c2ccco2)nn1-c1ccccc1,3.9,-1.4,38.2*,-1.3,1.6,12.4,83.3*,107.6*,79.6*,72.7*,79.7*
CC(C)CC(NC(=O)c1ccccc1)C(=O)OCC(=O)Nc1ccc(S(N)(=O)=O)cc1 (configuration not stated),-8.3,0.2,-2.2,.,0.6,0.2,.,.,.,.,.
CC(=O)N1N=C(c2ccc(C)c([N+](=O)[O-])c2)OC1(C)C,4.7,.,-45.2,.,1.5,-14.2,.,.,.,.,.
O=C(c1c(Cl)nc2sccn12)N1CCN(c2cccc(Cl)c2)CC1,-13.4,3.2,-12.2,5.8,3.4,15.7,.,.,.,.,.
Cc1ccc(NS(=O)(=O)c2cc(C(=O)NCc3ccccn3)ccc2Cl)cc1C,-1.2,6.1,-4.9,5.2,1.0,-3.6,.,.,.,.,.
COc1ccc(COC(=O)c2ccc3c(=O)n4c(nc3c2)CCC4)cc1F,6.3,.,58.9*,.,0.0,-21.6,-4.3,-5.3,-10.3,-3.0,10.3*
SMILES,S1P4 antagonist,NPY Y1 blocker,NPY2 pot ag,NPY-Y2 antag,S1P4 ag,NPY-Y1 PAM-ag,NPY-Y2 confirm,NPY-Y1 potentiator,NPY-Y1 agonist 2,CNGC inhibitor,NPY-Y2 ag 2
N=C1CCC(=N)c2c1c(O)c1ccccc1c2O,-8.6,.,40.7*,.,-1.0,32.5,21.1,23.5,23.2*,21.2,18.2*
CCCNC(=O)CSCc1nc(-c2ccc(SC)cc2)oc1C,-0.1,9.5,-16.6,.,-2.0,-3.6,.,.,.,.,.
CC12CCC(C(=O)NNc3ccc([N+](=O)[O-])cc3)(CC1=O)C2(C)C (configuration not stated),1.1,4.8,1.6,-0.6,1.1,3.5,.,.,.,.,.
COCCN1C(=O)C(CC(=O)Nc2ccc(C(C)=O)cc2)SC1=Nc1ccccc1 (configuration not stated),2.6,-12.3,43.0*,-3.1,-1.1,30.2,36.6*,48.9*,41.7*,34.2*,34.4*
O=C(Nc1cccc(S(=O)(=O)Nc2ccc(Cl)cc2)c1)c1ccc(Cl)nc1,-39.4,6.3,46.2*,-2.2,-1.0,1.0,11.2,-16.4,-20.8,1.0,3.4
Cc1ccccc1N=C(NOCc1ccccc1)c1nonc1N,-13.4,8.5,-4.1,10.9,-0.8,-3.9,.,.,.,.,.
CCC(CC)c1nnc(NC(=O)CCCN2C(=O)c3ccccc3C2=O)s1,-3.9,5.3,1.6,5.2,-1.1,-1.0,.,.,.,.,.
Nc1nc(Nc2ccc(Cl)cc2)nc2ccccc12,12.7,-5.9,51.1*,-1.0,-3.1,36.5,55.5*,65.0*,41.3*,50.4*,42.4*
Cc1ccccc1-c1nnn(CC(=O)Nc2ccc3c(c2)OCCO3)n1,1.7,8.5,-35.3,.,2.6,-24.6,.,.,.,.,.

# Bioassay records as filed in PubChem BioAssay.
